# Lung fibro prol: antiproliferative effect on LL 47 fibroblasts – human, LL 47 cells, CellTiter-Glo luminescence, primary screen. LL 47 human lung fibroblast viability, ATP luminescence; active compounds read low. viability, % at 10 µM. 1.1% of 85,000 active;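 active = viability at or below 50% in the single dose screen; inactive = viability above 50%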;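 note: compound exposure lasted 72 h before the ATP readout; 100% = median luminescence of untreated cell-only wells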
#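 Benchmarks: Cell-only wells, no compound | Test system: LL 47 human lung fibroblasts, passage 12 or lower | Input: 1,150 cells/well | Measured by: CellTiter-Glo luminescence measuring cellular ATP | Medium: IMEM, 15% FBS supplement | Schedule: Overnight attachment after seeding, then 72 h compound exposure at 37 °C | Doses: Compound addition at 0.1% DMSO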
# H69AR growth 86K: proliferation blockers of H69AR lung cancer cells, primary screen, cell-based, human, 86K library; viability, % at 10 µM; H69AR lung tumor viability, ATP luminescence, 72 h; active compounds read low; 6% of 85,000 active;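 active = viability at or below 40%; inactive = viability above 40%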;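 note: multidrug resistant small cell line overexpressing MRP-1 efflux transporter; 100% = mean luminescence of untreated control wells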
# ERa SRC1 inh: ERα–SRC-1 coactivator interaction inhibitors, primary screen, biochemical, TR-FRET, ERα LBD, estradiol-bound. Estrogen receptor (Homo sapiens), P03372. TR-FRET ER-alpha LBD / SRC-1 peptide. AID 629, 2007. inhibition, % at 25.6 µM. 1.7% of 86,000 active; in the data active = inhibition above about 50%;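 note: 0% = receptor plus peptide control and 100% = peptide only without receptor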
# ERb SRC1 inh: inhibitors of ERβ-SRC1 coactivator interaction, primary screen, biochemical, TR-FRET, ERβ LBD, SRC-1 peptide. Estrogen receptor beta (Homo sapiens), Q92731. TR-FRET ER-beta LBD / SRC1-Cy5 peptide binding; receptor agonist-loaded with 1 µM estradiol. inhibition, % at 25.6 µM. 1.3% of 86,000 active. AID 633, 2007;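 active = compounds whose percent inhibition of the receptor-coactivator binding signal exceeds about 50% in the single-dose screen, limit read from the data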;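 note: 0% = receptor plus peptide wells without compound and 100% = peptide-only wells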
# Target sequence (Q92731 whole entry, looked up, the tested form may be a part): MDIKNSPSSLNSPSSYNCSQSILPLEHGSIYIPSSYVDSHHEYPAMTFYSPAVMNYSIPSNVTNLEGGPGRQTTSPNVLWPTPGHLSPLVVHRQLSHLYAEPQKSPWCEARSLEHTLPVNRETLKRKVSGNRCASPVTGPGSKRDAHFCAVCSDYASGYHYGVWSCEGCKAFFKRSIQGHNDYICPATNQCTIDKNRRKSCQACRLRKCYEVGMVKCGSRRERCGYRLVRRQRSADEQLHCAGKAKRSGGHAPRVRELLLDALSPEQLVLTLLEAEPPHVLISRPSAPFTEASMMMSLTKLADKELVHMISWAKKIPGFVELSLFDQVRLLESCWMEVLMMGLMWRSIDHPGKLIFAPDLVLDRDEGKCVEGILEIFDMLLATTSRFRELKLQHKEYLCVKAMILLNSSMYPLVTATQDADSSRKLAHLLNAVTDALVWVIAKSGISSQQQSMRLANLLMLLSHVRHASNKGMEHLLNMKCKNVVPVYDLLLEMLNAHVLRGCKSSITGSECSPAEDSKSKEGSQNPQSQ
# HUVEC inhibit: inhibitors of HUVEC proliferation, primary screen, cell-based, 384-well. CellTiter-Glo luminescence, 72 h; active compounds read low. viability, % at 10 µM (by protocol). 1.1% of 86,000 active. AID 648, 2007;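 active = viability at or below 30%; inactive = viability above 30%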;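 note: 100% = median luminescence of DMSO-only cell control wells on each plate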
# ERa coact pot: enhancers of ERα–SRC-1 coactivator binding, primary screen, biochemical, TR-FRET, ERα LBD, low estradiol; TR-FRET ERalpha-LBD/SRC-Cy5 coactivator binding, 2 h; 100 = basal binding, no effect; coactivator binding (% of control), % at 25.6 µM; 1.3% of 86,000 active; AID 639, 2007; in the data active = activity above about 200%;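 note: binding measured in presence of low estradiol as agonist stimulus; 0% = peptide alone without receptor and 100% = receptor with peptide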
# * hit, by the source's call; x = not tested or not shown; + = active, no number; [ ] = remark or other dose. Sampled rows, rich in hits. Any-hit rate of the full collection: about 9.2%.
SMILES,Lung fibro prol,H69AR growth 86K,ERa SRC1 inh,ERb SRC1 inh,HUVEC inhibit,ERa coact pot
Cc1ccccc1C(=O)N/N=C/c1ccc([N+](=O)[O-])s1,63.8,21.2*,-3.3,4.0,7.2*,79.8
CC(C)c1nc2sc3c(SCC(=O)NCc4ccco4)ncnc3c2c2c1CCC2,93.8,40.2,10.6,11.7,55.5,+[fluorescence artefact?]
COc1ccc2c(c1)C(=O)N(c1ccccc1OC)C(=O)C2(C)C,89.9,79.0,4.2,8.2,94.5,101.9
COc1ccc(-n2nnnc2S(=O)(=O)CC(=O)N2CCCCC2)cc1,33.1*,2.0*,4.2,-2.3,69.1,115.9
CCOC(=O)C(=O)Nc1ccccc1C(=O)Nc1ccc(OC)cc1,105.8,105.2,3.9,0.8,99.2,113.7
Cc1cc(C)n(-c2ccc(C(=O)Nc3nc4ccccc4s3)cc2)n1,102.2,15.2*,8.7,18.1,60.2,207.6*[fluorescence artefact?]
CCC(=O)Nc1ccc(S(=O)(=O)Nc2cccc(C)c2)cc1OC,95.8,86.5,-6.9,-8.4,98.0,93.8
Cn1c(=O)c2c(nc(NCc3ccc4c(c3)OCO4)n2Cc2ccccc2F)n(C)c1=O,103.6,42.8,1.2,3.6,90.7,100.2
O=C(Nc1ccccc1N1CCOCC1)c1ccc(Br)o1,102.5,79.7,-24.6,-31.5,96.8,98.8
CCOc1ccc(-c2nc(=S)[nH][nH]2)cc1,101.7,39.8*,-1.6,-3.0,91.7,88.5
COc1cccc2[nH]c3c(N4CCC(C)CC4)ncnc3c12,75.4,83.8,37.4,50.3*[fluorescence artefact?],90.6,60.9
CCOC(=O)Cc1csc(NC(=O)CSc2nnnn2-c2ccc(C)cc2C)n1,105.4,95.8,1.9,-9.3,93.7,113.8
CSc1nc2ccc3nc(NC(=O)c4cccs4)sc3c2s1,91.4,51.0,69.4*[fluorescence artefact?],79.3*[fluorescence artefact?],86.2,182.3
O=C(Nc1ccc(N2CCCC2)cc1)c1ccc(Br)o1,107.5,86.5,59.2*[fluorescence artefact?],68.4*[fluorescence artefact?],90.7,58.4
Cc1ccccc1-n1nc2c(c1NC(=O)c1cc3ccccc3oc1=O)CS(=O)(=O)C2,88.2,4.2*,40.3,11.2,91.8,111.1
Cc1cc(C)c2c(-n3cccc3)c(C(=O)O)sc2n1,97.2,106.2,-0.5,13.6,95.5,91.5
CN=C1SC(CC(=O)Nc2sc3c(c2C#N)CCCC3)C(=O)N1C (configuration not stated),98.0,20.5*,-4.2,-4.6,87.4,97.8
CCCSc1nc2c(c(=O)[nH]c(=O)n2C)n1Cc1ccc(C)cc1,89.7,68.0,67.3*[fluorescence artefact?],32.7,57.3,118.9
Cc1cc(C)c2c(=O)[nH]c(=O)n(Cc3ccccc3)c2n1,92.6,87.2,8.7,6.8,78.3,184.1
O=C(Nc1cccc(Cl)c1)C1CCCN(S(=O)(=O)c2ccc(F)cc2)C1 (configuration not stated),95.1,28.5*,-3.1,-26.9,75.3,100.0
CCOC(=O)C1=C(C)NC(C)=C(C(=O)OC)C1c1cccc([N+](=O)[O-])c1 (configuration not stated),95.4,92.4,11.2,12.3,78.0,64.5
CCOC(=O)c1c(NC(=O)CSc2nnc(-c3ccc(OC)cc3)o2)sc2c1CCC2,99.9,58.1,35.4,14.6,98.8,115.9
COc1ccc(OC)c(Nc2ncnc3c2cnn3-c2cccc(C)c2)c1,61.0,22.6*,-7.0,-5.4,51.3,108.1
N#Cc1ccccc1S(=O)(=O)N1CCN(c2ccc(S(=O)(=O)N3CCOCC3)cn2)CC1,96.2,81.9,6.6,-4.3,103.0,98.8
O=C(O)CCCCCCC1C(=O)NC(=O)N1CCC(O)C1CCCCC1 (configuration not stated),68.1,95.3,-2.6,-6.7,103.0,113.0
SMILES,Lung fibro prol,H69AR growth 86K,ERa SRC1 inh,ERb SRC1 inh,HUVEC inhibit,ERa coact pot
CCOC(=O)C1=C(C)N=c2sc(=C(C)C)c(=O)n2C1c1ccc(N(C)C)cc1 (configuration not stated),91.3,92.4,-16.4,-10.8,90.7,97.9
CC(C)(C)c1cc(NC(=O)c2cc(F)c(F)c(F)c2F)no1,50.2,35.0*,-5.6,-0.5,68.5,138.1
CCOC(=O)c1ccc2nc(NC(=O)C(C)C)sc2c1,92.4,33.8*,-1.9,-1.3,110.4,94.1
O=C(Nc1ccc(OC(F)F)cc1)Nc1cccc(C(F)(F)F)c1,38.2*,3.7*,6.3,-3.7,31.4,97.2
Cc1ccc(C(=O)N2CCN3C(=O)c4ccccc4C23c2ccc(Cl)cc2)cc1 (configuration not stated),61.0,33.5*,1.0,-12.3,66.4,140.7
CCCCNc1cc(=O)oc2ccccc12,97.5,73.6,-5.3,-2.3,89.0,89.1
O=C(c1cccs1)c1coc2ccc(O)cc12,111.8,100.6,-1.5,-6.2,103.4,96.2
Cc1nc2c(ccc3nc(NC(=O)c4ccc5c(c4)OCCO5)sc32)s1,92.3,8.2*,75.3*[fluorescence artefact?],58.0*[fluorescence artefact?],7.8*,201.4*[fluorescence artefact?]
COc1ccccc1NC(=O)C1=C(C)Nc2nnnn2C1c1cccc(C)c1 (configuration not stated),84.9,30.4*,-7.5,-9.8,73.9,138.1
CCN(CC)S(=O)(=O)c1ccc(-c2nnc(SCC(=O)Nc3ccc4c(c3)OCO4)o2)cc1,95.5,31.6*,49.5,17.2,63.9,101.5
O=C(COC(=O)c1ccc(S(=O)(=O)N2CCCC2)cc1)NCc1ccccc1,99.8,95.2,-8.9,-12.2,102.9,126.7
CCC(C)(C)n1nnnc1C(c1ccc(O)c(OC)c1)N1CCN(c2nc3ccccc3s2)CC1 (configuration not stated),94.5,14.1*,-4.4,-12.6,93.0,59.0
O=C(NC1CCN(Cc2ccccc2)CC1)C1CCCN(c2nnc(-n3cccc3)s2)C1 (configuration not stated),105.5,75.0,18.1,4.5,104.4,122.4
Cc1ccc(/C(O)=C2\C(=O)C(=O)N(CCCN(C)C)C2c2ccccn2)cc1 (configuration not stated),103.2,99.2,-9.3,-4.3,101.4,127.7
COc1ccc(-c2nnc3ccc(SCC(=O)N4CCN(c5ccccc5)CC4)nn23)cc1OC,96.2,71.4,-7.5,-1.4,77.7,99.6
Cc1ccc2cc3cc(C(=O)NCCN4CCOCC4)oc3nc2c1,102.0,82.0,-12.0,-0.3,106.0,144.2
O=c1c2c([nH]c3ccccc13)CCCC2,99.1,91.8,3.9,-6.3,97.4,98.3
COc1cccc(OCc2nnc(SCC(=O)NCc3ccco3)n2CCc2ccccc2)c1,76.2,80.3,57.1*,43.9,81.2,174.5
